Reference: ChEMBL document CHEMBL3286244, “Chlorpheniramine Analogues Reverse Chloroquine Resistance in Plasmodium falciparum by Inhibiting PfCRT” (ACS Med Chem Lett, 2014)
Active and inactive are the calls of the source. The rule behind the calls is not given here.

Each molecule was assayed against T1, Chloroquine resistance transporter (Plasmodium falciparum) (UniProt Q9N623) (assay: Inhibition of chloroquine-resistant Plasmodium falciparum Dd2 CRT expressed in Xenopus laevis oocytes plasma membrane assessed as reduction of [3H]-chloroquine transportation at 100 uM after 1 to 2 hrs).
T1 sequence (whole entry): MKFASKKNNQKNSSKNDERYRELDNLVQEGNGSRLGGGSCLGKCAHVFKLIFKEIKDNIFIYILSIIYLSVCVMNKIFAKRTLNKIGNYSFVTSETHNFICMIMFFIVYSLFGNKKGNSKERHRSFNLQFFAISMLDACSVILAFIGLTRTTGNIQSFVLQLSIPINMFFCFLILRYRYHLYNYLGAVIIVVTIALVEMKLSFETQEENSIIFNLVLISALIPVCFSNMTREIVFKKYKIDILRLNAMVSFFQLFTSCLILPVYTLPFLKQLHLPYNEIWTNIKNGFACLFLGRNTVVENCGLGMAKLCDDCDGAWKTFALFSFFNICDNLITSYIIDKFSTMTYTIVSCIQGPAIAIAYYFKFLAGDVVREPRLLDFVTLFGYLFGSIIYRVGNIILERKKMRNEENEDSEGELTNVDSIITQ
Type: cell-based
Summary of the method: (§1)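 Xenopus oocytes expressing PfCRT of the CQ-resistant (PfCRTCQR) or CQ-sensitive (PfCRTCQS) form. [3H]CQ uptake measured in the presence of reverser at 100 μM extracellular.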

SMILES	inhibition
CN(C)CCC/C=C(/c1ccc(Cl)cc1)c1ccccn1	inactive
N#C/C=C(\c1ccccc1)c1ccccn1	inactive
CCN(CC)C/C=C(\c1ccc(Cl)cc1)c1ccccn1	inactive
CN(C)CCCC(c1cccc(Cl)c1)c1ccccn1 (racemic)	inactive
CN(C)CCC(c1cccc(Cl)c1)c1ccccn1 (racemic)	inactive
CCN(CC)CCC(c1ccc(Cl)cc1)c1ccccn1 (racemic)	inactive
CN(C)CCCC(c1cccc(Cl)c1)c1cnccn1 (racemic)	inactive
CN(C)CC/C=C(\c1ccc(Cl)cc1)c1ccccn1	inactive
CN(C)CCCC(c1ccccn1)c1ccccc1Cl (racemic)	inactive
CN(C)C/C=C(/c1cccc(Cl)c1)c1ccccn1	inactive
CN(C)CCCC(c1ccc(Cl)cc1)c1ccccn1 (racemic)	inactive
COc1ccc(CCN(C)CCCC(C#N)(c2ccc(OC)c(OC)c2)C(C)C)cc1OC (stereo not given)	Active
CC(CN1c2ccccc2Sc2ccccc21)N(C)C (stereo not given) [PROMETHAZINE]	Active
CN(C)CC/C=C(/c1ccccn1)c1ccccc1Cl	inactive
CN(C)CCCC(c1ccncc1)c1cccc(Cl)c1 (racemic)	inactive

These molecules were tested against T1, Chloroquine resistance transporter (Plasmodium falciparum) (assay: Inhibition of chloroquine-sensitive Plasmodium falciparum D10 CRT expressed in Xenopus laevis oocytes plasma membrane assessed as reduction of [3H]-chloroquine transportation at 100 uM after 1 to 2 hrs).
Type: cell-based
Summary of the method: as §1

SMILES	inhibition
CN(C)CCC/C=C(/c1ccc(Cl)cc1)c1ccccn1	inactive
N#C/C=C(\c1ccccc1)c1ccccn1	inactive
CCN(CC)C/C=C(\c1ccc(Cl)cc1)c1ccccn1	inactive
CN(C)CCCC(c1cccc(Cl)c1)c1ccccn1 (racemic)	inactive
CN(C)CCC(c1cccc(Cl)c1)c1ccccn1 (racemic)	inactive
CCN(CC)CCC(c1ccc(Cl)cc1)c1ccccn1 (racemic)	inactive
CN(C)CCCC(c1cccc(Cl)c1)c1cnccn1 (racemic)	inactive
CN(C)CC/C=C(\c1ccc(Cl)cc1)c1ccccn1	inactive
CN(C)CCCC(c1ccccn1)c1ccccc1Cl (racemic)	inactive
CN(C)C/C=C(/c1cccc(Cl)c1)c1ccccn1	inactive
CN(C)CCCC(c1ccc(Cl)cc1)c1ccccn1 (racemic)	inactive
CN(C)CC/C=C(/c1ccccn1)c1ccccc1Cl	inactive
CN(C)CCCC(c1ccncc1)c1cccc(Cl)c1 (racemic)	inactive

What follows are molecules tested against Chloroquine resistance transporter (Plasmodium falciparum, UniProt Q9N623) (assay: Inhibition of chloroquine-resistant Plasmodium falciparum Dd2 CRT expressed in Xenopus laevis oocytes plasma membrane assessed as reduction of [3H]-chloroquine transportation after 1 to 2 hrs).
Type: cell-based
Summary of the method: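 Xenopus oocytes expressing PfCRTCQR. Inhibition of [3H]CQ uptake measured over a range of reverser concentrations. IC50 derived from concentration-response data, reported as mean ± SEM.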

SMILES	IC50
CCN(CC)C/C=C(\c1ccc(Cl)cc1)c1ccccn1	321 µM
CN(C)CCCC(c1cccc(Cl)c1)c1ccccn1 (racemic)	66 µM
CN(C)CCC(c1cccc(Cl)c1)c1ccccn1 (racemic)	63 µM
CC(CN1c2ccccc2Sc2ccccc21)N(C)C (stereo not given) [PROMETHAZINE]	85 µM

What follows are molecules tested on Plasmodium falciparum (assay: Antiplasmodial activity against Plasmodium falciparum C2GC03 expressing wild-type pfcrt allele assessed as parasite growth at 800 nM after 72 hrs by SYBR Green I-based fluorescence assay relative to control).
Type: functional
Summary of the method: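 Isogenic pfcrt transfectant parasite line C2GCO3 (wild-type pfcrt allele) was grown in a proliferation assay with the test compound at 800 nM and no chloroquine. Proliferation is expressed relative to untreated control.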

SMILES	Activity
CCN(CC)C/C=C(\c1ccc(Cl)cc1)c1ccccn1	100%
CN(C)CCCC(c1cccc(Cl)c1)c1ccccn1 (racemic)	99%
CN(C)CCC(c1cccc(Cl)c1)c1ccccn1 (racemic)	99%
COc1ccc(CCN(C)CCCC(C#N)(c2ccc(OC)c(OC)c2)C(C)C)cc1OC (stereo not given)	43%

What follows are molecules tested on Plasmodium falciparum (assay: Antiplasmodial activity against Plasmodium falciparum C4Dd2 expressing chloroquine-resistance-conferring pfcrt alleles assessed as parasite growth at 800 nM after 72 hrs by SYBR Green I-based fluorescence assay relative to control).
Type: functional
Summary of the method: (§2)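 Isogenic pfcrt transfectant lines (C2GCO3 wild-type allele; C4Dd2 and C67G8 carrying CQ-resistance-conferring alleles from Dd2 or 7G8). Parasite proliferation measured in the absence of CQ with test compound at 800 nM and expressed relative to untreated control.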

SMILES	Activity
CCN(CC)C/C=C(\c1ccc(Cl)cc1)c1ccccn1	84%
CN(C)CCCC(c1cccc(Cl)c1)c1ccccn1 (racemic)	67%
CN(C)CCC(c1cccc(Cl)c1)c1ccccn1 (racemic)	75%
COc1ccc(CCN(C)CCCC(C#N)(c2ccc(OC)c(OC)c2)C(C)C)cc1OC (stereo not given)	46%

What follows are molecules tested on Plasmodium falciparum (assay: Antiplasmodial activity against Plasmodium falciparum C67G8 expressing chloroquine-resistance-conferring pfcrt alleles assessed as parasite growth at 800 nM after 72 hrs by SYBR Green I-based fluorescence assay relative to control).
Type: functional
Summary of the method: as §2

SMILES	Activity
CCN(CC)C/C=C(\c1ccc(Cl)cc1)c1ccccn1	90%
CN(C)CCCC(c1cccc(Cl)c1)c1ccccn1 (racemic)	72%
CN(C)CCC(c1cccc(Cl)c1)c1ccccn1 (racemic)	74%
COc1ccc(CCN(C)CCCC(C#N)(c2ccc(OC)c(OC)c2)C(C)C)cc1OC (stereo not given)	55%

The molecules below were run on Plasmodium falciparum (assay: Response modification index, ratio of IC50 for Plasmodium falciparum C2GC03 expressing wild-type pfcrt allele in presence of drug to IC50 for Plasmodium falciparum C2GC03 expressing wild-type pfcrt allele in absence of 800 nM of drug).
Type: functional
Summary of the method: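 In a parasite proliferation assay on the isogenic pfcrt transfectant line C2GCO3 (wild-type allele), chloroquine IC50 was measured with and without the test compound at 800 nM. RMI is chloroquine IC50 with the compound divided by chloroquine IC50 without it.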

SMILES	Ratio IC50
CCN(CC)C/C=C(\c1ccc(Cl)cc1)c1ccccn1	1.01
CN(C)CCCC(c1cccc(Cl)c1)c1ccccn1 (racemic)	0.95
CN(C)CCC(c1cccc(Cl)c1)c1ccccn1 (racemic)	0.99

These molecules were tested on Plasmodium falciparum (assay: Response modification index, ratio of IC50 for Plasmodium falciparum C4Dd2 expressing chloroquine-resistance-conferring pfcrt alleles in presence of drug to IC50 for Plasmodium falciparum C4Dd2 expressing chloroquine-resistance-conferring pfcrt alleles in absence of 800 nM of drug).
Type: functional
Summary of the method: (§3)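 Proliferation assays on isogenic pfcrt transfectant lines (C4Dd2, C67G8). CQ IC50 determined with and without 800 nM test compound. RMI calculated as CQ IC50 with compound divided by CQ IC50 without compound.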

SMILES	Ratio IC50
CCN(CC)C/C=C(\c1ccc(Cl)cc1)c1ccccn1	0.49
CN(C)CCCC(c1cccc(Cl)c1)c1ccccn1 (racemic)	0.27
CN(C)CCC(c1cccc(Cl)c1)c1ccccn1 (racemic)	0.27

What follows are molecules tested on Plasmodium falciparum (assay: Response modification index, ratio of IC50 for Plasmodium falciparum C67G8 expressing chloroquine-resistance-conferring pfcrt alleles in presence of drug to IC50 for Plasmodium falciparum C67G8 expressing chloroquine-resistance-conferring pfcrt alleles in absence of 800 nM of drug).
Type: functional
Summary of the method: as §3

SMILES	Ratio IC50
CCN(CC)C/C=C(\c1ccc(Cl)cc1)c1ccccn1	0.69
CN(C)CCCC(c1cccc(Cl)c1)c1ccccn1 (racemic)	0.35
CN(C)CCC(c1cccc(Cl)c1)c1ccccn1 (racemic)	0.35

What follows are molecules tested against T1, Chloroquine resistance transporter (Plasmodium falciparum) (assay: Inhibition of CTR in Plasmodium falciparum C2GC03 expressing wild-type pfcrt allele assessed as increase of accumulation of [3H]-chloroquine level at 1 uM after 1 hr).
Summary of the method: (§4)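 Isogenic pfcrt transfectant lines C2GCO3 (wild-type allele), C4Dd2 and C67G8 (CQ-resistance alleles from Dd2 or 7G8). CQ accumulation ratio measured with and without reverser. Expressed as fold increase in accumulation ratio over control.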

SMILES	inhibition
CN(C)CCC/C=C(/c1ccc(Cl)cc1)c1ccccn1	inactive
N#C/C=C(\c1ccccc1)c1ccccn1	inactive
CCN(CC)C/C=C(\c1ccc(Cl)cc1)c1ccccn1	inactive
CN(C)CCCC(c1cccc(Cl)c1)c1ccccn1 (racemic)	inactive
CN(C)CCC(c1cccc(Cl)c1)c1ccccn1 (racemic)	inactive
CCN(CC)CCC(c1ccc(Cl)cc1)c1ccccn1 (racemic)	inactive
CN(C)CCCC(c1cccc(Cl)c1)c1cnccn1 (racemic)	inactive
CN(C)CC/C=C(\c1ccc(Cl)cc1)c1ccccn1	inactive
CN(C)CCCC(c1ccccn1)c1ccccc1Cl (racemic)	inactive
CN(C)C/C=C(/c1cccc(Cl)c1)c1ccccn1	inactive
CN(C)CCCC(c1ccc(Cl)cc1)c1ccccn1 (racemic)	inactive
COc1ccc(CCN(C)CCCC(C#N)(c2ccc(OC)c(OC)c2)C(C)C)cc1OC (stereo not given)	inactive
CN(C)CC/C=C(/c1ccccn1)c1ccccc1Cl	inactive
CN(C)CCCC(c1ccncc1)c1cccc(Cl)c1 (racemic)	inactive

Each molecule was assayed against T1, Chloroquine resistance transporter (Plasmodium falciparum) (assay: Inhibition of CTR in Plasmodium falciparum C4Dd2 expressing chloroquine-resistance-conferring pfcrt alleles assessed as increase of accumulation of [3H]-chloroquine level at 1 uM after 1 hr relative to control).
Summary of the method: as §4

SMILES	inhibition	fold change (FC)
N#C/C=C(\c1ccccc1)c1ccccn1	inactive	–
CCN(CC)C/C=C(\c1ccc(Cl)cc1)c1ccccn1	–	1.6
CN(C)CCCC(c1cccc(Cl)c1)c1ccccn1 (racemic)	–	2.7
COc1ccc(CCN(C)CCCC(C#N)(c2ccc(OC)c(OC)c2)C(C)C)cc1OC (stereo not given)	–	3.1

These molecules were tested against T1, Chloroquine resistance transporter (Plasmodium falciparum) (assay: Inhibition of CTR in Plasmodium falciparum C67G8 expressing chloroquine-resistance-conferring pfcrt alleles assessed as increase of accumulation of [3H]-chloroquine level at 1 uM after 1 hr relative to control).
Summary of the method: as §4

SMILES	inhibition	fold change (FC)
N#C/C=C(\c1ccccc1)c1ccccn1	inactive	–
CCN(CC)C/C=C(\c1ccc(Cl)cc1)c1ccccn1	–	1.4
CN(C)CCCC(c1cccc(Cl)c1)c1ccccn1 (racemic)	–	2
COc1ccc(CCN(C)CCCC(C#N)(c2ccc(OC)c(OC)c2)C(C)C)cc1OC (stereo not given)	–	1.9
